Results: ChEMBL document CHEMBL1155251, “Efficient synthesis of the first betulonic acid-acetylene hybrids and their hepatoprotective and anti-inflammatory activity” (2009)
The source made the active and inactive calls. No cut-off for these calls is given here.

Assays:
[1] = system: Mus musculus; test: Antiinflammatory activity against carrageenan-induced paw edema in mouse assessed as decrease in index of hind paw edema at 20 mg/kg, po administered 1 hr prior to carrageenan challenge; assay type: functional, organism-based; set-up: dose 20 mg/kg
Outline: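 Outbred male mice (22–25 g), ad libitum food/water. Dosed orally at 20 mg/kg as aqueous-Tween suspension 1 h before carrageenan; controls got water–Tween. Killed by cervical dislocation 5 h after phlogogen; hind paws cut at ankle and weighed. Edema index = (treated − untreated paw weight)/untreated paw weight.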

[2] = system: Mus musculus; test: Hepatoprotective activity against CCL4-induced hepatitis in mouse assessed as thiobarbiturate relative substance level at 50 mg/kg, po administered 1 hr prior to CCL4 challenge (reference value: 1.63+/- 0.24 ucat/L); assay type: functional
Outline: (§1)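 Outbred male mice (22–25 g). Acute hepatitis induced by single oral 25% CCl4 in sunflower oil. Compounds given orally as water–Tween-80 suspension 1 h before induction; controls got vehicle. At least ten animals per group. Next day, serum ALP, ALT and AST measured with standard kits; TBARS measured by an established procedure.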

[3] = system: Mus musculus; test: Hepatoprotective activity against CCL4-induced hepatitis in mouse assessed as aspartate amino transferase level at 50 mg/kg, po administered 1 hr prior to CCL4 challenge (reference value: 5.23+/- 0.76 ucat/L); assay type: functional; outline: as §1
[4] = system: Mus musculus; test: Hepatoprotective activity against CCL4-induced hepatitis in mouse assessed as […] level at 50 mg/kg, po administered 1 hr prior to CCL4 challenge (reference value: 5.04+/- 0.72 ucat/L); assay type: functional; outline: as §1
[5] = system: Mus musculus; test: Hepatoprotective activity against CCL4-induced hepatitis in mouse assessed as alkaline phosphatase level at 50 mg/kg, po administered 1 hr prior to CCL4 challenge (reference value: 18.27+/- 1.42 ucat/L); assay type: functional; outline: as §1
[6] = system: Mus musculus; test: Hepatoprotective activity against CCL4-induced hepatitis in mouse assessed as alkaline phosphatase level at 100 mg/kg, po administered 1 hr prior to CCL4 challenge (reference value: 18.27+/- 1.42 ucat/L); assay type: functional; outline: as §1
[7] = system: Mus musculus; test: Hepatoprotective activity against CCL4-induced hepatitis in mouse assessed as aspartate amino transferase level at 100 mg/kg, po administered 1 hr prior to CCL4 challenge (reference value: 5.23+/- 0.76 ucat/L); assay type: functional; outline: as §1
[8] = system: Mus musculus; test: Hepatoprotective activity against CCL4-induced hepatitis in mouse assessed as thiobarbiturate relative substance level at 100 mg/kg, po administered 1 hr prior to CCL4 challenge (reference value: 1.63+/- 0.24 ucat/L); assay type: functional; outline: as §1
[9] = system: Mus musculus; test: Hepatoprotective activity against CCL4-induced hepatitis in mouse assessed as […] level at 100 mg/kg, po administered 1 hr prior to CCL4 challenge (reference value: 5.04+/- 0.72 ucat/L); assay type: functional; outline: as §1
[10] = system: Mus musculus; test: Hepatoprotective activity against CCL4-induced hepatitis in mouse assessed as […] level at 20 mg/kg, po administered 1 hr prior to CCL4 challenge (reference value: 5.04+/- 0.72 ucat/L); assay type: functional; outline: as §1
[11] = system: Mus musculus; test: Hepatoprotective activity against CCL4-induced hepatitis in mouse assessed as aspartate amino transferase level at 20 mg/kg, po administered 1 hr prior to CCL4 challenge (reference value: 5.23+/- 0.76 ucat/L); assay type: functional; outline: as §1
[12] = system: Mus musculus; test: Hepatoprotective activity against CCL4-induced hepatitis in mouse assessed as alkaline phosphatase level at 20 mg/kg, po administered 1 hr prior to CCL4 challenge (reference value: 18.27+/- 1.42 ucat/L); assay type: functional; outline: as §1
[13] = system: Mus musculus; test: Hepatoprotective activity against CCL4-induced hepatitis in mouse assessed as thiobarbiturate relative substance level at 20 mg/kg, po administered 1 hr prior to CCL4 challenge (reference value: 1.63+/- 0.24 ucat/L); assay type: functional; outline: as §1

Row | SMILES | Activity [1] | Activity [2] [µmol/L] | Activity [3] [ucat/L] | Activity [4] [ucat/L] | Activity [5] [ucat/L] | also measured
1 | COc1ccc2c(c1)c(CC(=O)O)c(C)n2C(=O)c1ccc(Cl)cc1 | Active |  |  |  |  | 
2 | C=C(C)[C@@H]1CC[C@]2(C(=O)Nc3ccc(C#CCN4CCCCC4)cc3)CC[C@]3(C)[C@H](CC[C@@H]4[C@@]5(C)CCC(=O)C(C)(C)[C@@H]5CC[C@]43C)[C@@H]12 | Active | 1.06 | 3.25 | 3.08 | 12.8 | 
3 | O=C1c2c(O)cc(O)cc2O[C@H](c2ccc(O)c(O)c2)[C@H]1O [(+)-TAXIFOLIN] |  |  |  |  |  | Activity [6]: 11.31 ucat/L; Activity [7]: 3.88 ucat/L; Activity [8]: 1.42 µmol/L; Activity [9]: 3.63 ucat/L
4 | C=C(C)[C@@H]1CC[C@]2(C(=O)Nc3ccc(C#CCN4CCOCC4)cc3)CC[C@]3(C)[C@H](CC[C@@H]4[C@@]5(C)CCC(=O)C(C)(C)[C@@H]5CC[C@]43C)[C@@H]12 | Active | 3.21 | 5.25 | 3.48 | 14.28 | 
5 | C=C(C)[C@@H]1CC[C@]2(C(=O)Nc3ccc(I)cc3)CC[C@]3(C)[C@H](CC[C@@H]4[C@@]5(C)CCC(=O)C(C)(C)[C@@H]5CC[C@]43C)[C@@H]12 | inactive |  |  |  |  | Activity [10]: 2.75 ucat/L; Activity [11]: 3.09 ucat/L; Activity [12]: 10.27 ucat/L; Activity [13]: 2.03 µmol/L
